The nature of series [1]: Determination of cloud points of polymers. Type of series: physicochemical. The following applies: in PBS; refers to Table 1.
A short description of the next series: Dynamic light scattering. Type of series: physicochemical. The following applies: DLS, 1 mg·mL–1 in PBS pH 7.4, 37 °C, 173° angle; micelles as prepared.
For series [2], the system named is Metalloprotease (type IV) collagenase from C. histolyticume. The experiment in a line: Kinetics of Pep-NC cleavage by collagenase. The following applies: GPC; for change of molecular weight after incubation with collagenase: collagenase 30 units·mL–1, 24 h. Type of series: in vitro ADME. A digest of the protocol: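 Polymer at 5 mg·mL–1 in PBS pH 7.4 with 0.9 mM CaCl2 and 0.02% NaN3, held 3 h at 4 °C, then 37 °C. l-Pep-NC incubated with or without type IV collagenase (0.5 units·mL–1); d-Pep-NC with 30 units·mL–1 for 24 h. Timed l-Pep-NC aliquots quenched 1 h with 0.1 M EDTA, dialysed, lyophilised. Mn by GPC (DMF/10 mM LiCl, 65 °C, RI detection, PEG standards).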

[3] abbreviates: 37 °C, 5 mg·mL–1 polymer in PBS pH 7.4 with 0.9 mM CaCl2.

The record followed here is publication PMC7218746 (Biomacromolecules, 2020).

Ends that are not written are not given here.

“KGPQGIFGQK [Pep-NC, P(NIPAM-co-HPMA-Cys)-PEG-peptide-PEG-P(NIPAM-co-HPMA-Cys)]” returned an LCST in series [1] of around 31 °C. The Z-average diameter in the series “Dynamic light scattering” was determined as 87 ± 1 nm.
Turning to “KGPQGIFGQK [L-Pep-NC, P(NIPAM-co-HPMA-Cys)-PEG-peptide-PEG-P(NIPAM-co-HPMA-Cys)]”, the “change of molecular weight in the absence of the enzyme” value in series [2] (24 h, 37 °C, PBS pH 7.4) was “No change in the molecular weight”. Further, in series [2] (collagenase 0.5 units·mL–1, 37 °C, 5 mg·mL–1 polymer in PBS pH 7.4 with 0.9 mM CaCl2), the “time for cleavage of the peptide block” value turned out to be 160 min. Besides, the “change of molecular weight after incubation with collagenase” value in series [2] (setting [3]) is listed as “reduced to half its original molecular weight”.
Take “KGPQGIFGQK [D-Pep-NC, (NIPAM-co-HPMA-Cys)-PEG-D-Peptide-PEG-P(NIPAM-co-HPMA-Cys)]”: in series [2] (setting [3]), the “change of molecular weight after incubation with collagenase” value was “did not change”.
